Three molecules from ChEMBL document CHEMBL4602702, “Red-Emitting Dibenzodiazepinone Derivatives as Fluorescent Dualsteric Probes for the Muscarinic Acetylcholine M2 Receptor” (J Med Chem, 2020) can be followed below.

The target of assay [1] is T1, Muscarinic acetylcholine receptor M2 (Homo sapiens) (UniProt P08172).
T1 sequence (whole entry): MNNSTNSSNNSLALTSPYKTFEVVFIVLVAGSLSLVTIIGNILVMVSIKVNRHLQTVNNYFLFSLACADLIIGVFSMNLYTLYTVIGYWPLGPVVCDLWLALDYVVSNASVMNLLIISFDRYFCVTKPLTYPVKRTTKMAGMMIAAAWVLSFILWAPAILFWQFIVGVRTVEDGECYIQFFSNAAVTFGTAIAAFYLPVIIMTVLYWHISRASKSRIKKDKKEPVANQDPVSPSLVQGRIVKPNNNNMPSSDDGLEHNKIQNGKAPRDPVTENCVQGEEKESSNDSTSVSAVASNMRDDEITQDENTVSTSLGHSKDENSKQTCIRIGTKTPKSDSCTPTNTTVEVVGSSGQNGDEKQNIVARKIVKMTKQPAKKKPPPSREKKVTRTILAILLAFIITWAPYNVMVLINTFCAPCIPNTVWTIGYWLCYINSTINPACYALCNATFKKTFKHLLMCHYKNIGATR
In words: Competitive binding affinity to human muscarinic M2 receptor expressed in CHO-K9 cells assessed as rightward shift of saturation isotherm resulting in Schild regression in presence of increasing concentration of W84 by Schild-like analysis. In kind it is cell-based. In short, it runs like this:
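High-content imaging saturation binding of fluorescent ligand at intact CHO-hM2R cells in the presence of increasing concentrations of the allosteric modulator W84. Rightward shifts (ΔpKd) plotted as log(r−1) vs log[modulator], with r = 10^ΔpKd. Three independent experiments in triplicate.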

The target of assay [2] is T2, Muscarinic acetylcholine receptor M2 (Homo sapiens, UniProt P08172).
T2 sequence (P08172 whole entry): T1 sequence (whole entry)
In words: Displacement of [3H]-NMS from human muscarinic M2 receptor stably expressed in CHO-K9 cells by radioligand competitive binding assay. The format is cell-based. In short, it runs like this: (§1)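 Equilibrium competition binding at live CHO-hMxR cells with [3H]NMS at M1 0.2, M2 0.2, M3 0.2, M4 0.1, M5 0.3 nM. […] Four-parameter logistic fit converted to pKi; at least three experiments in triplicate (some two).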
For orientation: Loss of bound radioactivity is the signal in a displacement assay; it reports binding, not function.

Assay [3] addresses T3, Muscarinic acetylcholine receptor M4 (Homo sapiens, UniProt P08173).
T3 sequence (P08173 whole entry): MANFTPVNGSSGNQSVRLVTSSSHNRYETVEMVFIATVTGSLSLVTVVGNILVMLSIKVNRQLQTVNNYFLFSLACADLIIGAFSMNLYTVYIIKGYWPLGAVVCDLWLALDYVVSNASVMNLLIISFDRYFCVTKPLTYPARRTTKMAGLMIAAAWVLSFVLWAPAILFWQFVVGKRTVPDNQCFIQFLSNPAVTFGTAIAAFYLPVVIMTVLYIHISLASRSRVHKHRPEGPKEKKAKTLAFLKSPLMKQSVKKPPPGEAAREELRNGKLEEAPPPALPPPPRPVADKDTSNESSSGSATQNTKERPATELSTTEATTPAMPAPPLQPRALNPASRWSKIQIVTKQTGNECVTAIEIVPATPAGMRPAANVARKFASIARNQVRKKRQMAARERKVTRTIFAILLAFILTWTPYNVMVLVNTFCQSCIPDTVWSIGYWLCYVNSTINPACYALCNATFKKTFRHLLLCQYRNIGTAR
In words: Antagonist activity at human muscarinic M4 receptor expressed in HEK293 cells co-expressing HA-Galphaq/i5 assessed as inhibition of carbachol-induced IP1 accumulation at 22 degree C pre-incubated for 180 mins followed by carbachol addition and further incubated at 37 degree C for 90 mins by HTRF assay. In kind it is functional, cell-based. For orientation: TR-FRET usually uses a lanthanide donor and a delayed reading to cut background.

Assay [4] deals with T4, Muscarinic acetylcholine receptor M1 (Homo sapiens, UniProt P11229).
T4 sequence (P11229 whole entry): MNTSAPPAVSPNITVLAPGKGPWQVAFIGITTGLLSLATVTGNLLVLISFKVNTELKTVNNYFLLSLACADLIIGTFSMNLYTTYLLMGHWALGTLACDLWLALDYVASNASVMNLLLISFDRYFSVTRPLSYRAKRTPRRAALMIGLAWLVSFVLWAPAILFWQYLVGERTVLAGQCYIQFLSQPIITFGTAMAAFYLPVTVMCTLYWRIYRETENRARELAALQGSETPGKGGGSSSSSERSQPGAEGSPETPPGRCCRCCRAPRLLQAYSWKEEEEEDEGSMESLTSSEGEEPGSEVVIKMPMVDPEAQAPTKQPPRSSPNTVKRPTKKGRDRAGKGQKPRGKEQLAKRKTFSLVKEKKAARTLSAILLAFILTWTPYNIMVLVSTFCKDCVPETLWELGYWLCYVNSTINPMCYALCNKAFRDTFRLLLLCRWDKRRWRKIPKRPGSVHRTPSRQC
In words: Binding affinity to human muscarinic M1 receptor expressed in CHO-K9 cells incubated in dark measured after 60 mins by Hoechst H33342 dye based confocal plate reader assay. In kind it is cell-based. The procedure, abridged:
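Live CHO-hMxR cells (M1 or M2) incubated with fluorescent ligand at 22 °C in the dark for 1 h, washed, then imaged at once by high-content confocal plate reader.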

Assay [5] has as its target T2, Muscarinic acetylcholine receptor M2. Description: Binding affinity to human muscarinic M2 receptor expressed in […] cells incubated in dark at 22 degree C for 2 hrs by FACSCalibur flow cytometric saturation binding study. The format is cell-based. As to conditions: for pKd: read-out: Kd; for Kd: read-out: pKd (converted). Background: A flow cytometer gives signals particle by particle.

Assay [6] deals with T3, Muscarinic acetylcholine receptor M4. In words: Displacement of [3H]-NMS from human muscarinic M4 receptor stably expressed in CHO-K9 cells by radioligand competitive binding assay. In kind it is cell-based. In short, it runs like this:
as §1

Assay [7] has as its target T1, Muscarinic acetylcholine receptor M2 (Homo sapiens). Description: Agonist activity at human muscarinic M2 receptor expressed in HEK293 cells co-expressing HA-Galphaq/i5 assessed as induction of Galphaq/i5-mediated IP1 accumulation by HTRF assay. The format is functional, cell-based. The procedure, abridged: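 HEK-293 cells transiently co-transfected with hM2R and hybrid Gαqi5-HA, run in agonist mode at 37 °C; IP1 accumulation measured. Carbachol control from 14 independent experiments in duplicate; test ligands from three or four independent experiments in duplicate.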

Assay [8] addresses T2, Muscarinic acetylcholine receptor M2. Description: Binding affinity to human muscarinic M2 receptor expressed in […] cells at 22 +/- 1 degree C preincubated for 110 mins followed by atropine addition by flow cytometric saturation binding study. The format is cell-based.
The target is the same in assay [9]. In words: Antagonist activity at human muscarinic M2 receptor expressed in HEK293 cells co-expressing HA-Galphaq/i5 assessed as inhibition of carbachol-induced IP1 accumulation at 37 degree C pre-incubated for 30 mins followed by carbachol addition and measured after 60 mins by HTRF assay. The format is functional, cell-based.
Assay [10] addresses T1, Muscarinic acetylcholine receptor M2 (Homo sapiens). In words: Binding affinity to human muscarinic M2 receptor expressed in CHO-K9 cells assessed as dissociation rate constant at 22 +/- 1 degree C preincubated for 180 mins followed by atropine addition by flow cytometric saturation binding study. In kind it is cell-based. The procedure, abridged:
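Dissociation followed by flow cytometry at 22 °C over 9 h. koff from three-parameter incomplete monophasic decline fit; three or four experiments in duplicate.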

Assay [11] deals with T4, Muscarinic acetylcholine receptor M1. In words: Binding affinity to human muscarinic M1 receptor expressed in CHO-K9 cells incubated in dark at 22 degree C for 2 hrs by FACSCalibur flow cytometric saturation binding study. The format is cell-based.
Assay [12] deals with T2, Muscarinic acetylcholine receptor M2. Description: Binding affinity to human muscarinic M2 receptor expressed in […] cells at 22 +/- 1 degree C preincubated for 180 mins followed by atropine addition by flow cytometric kinetic binding study.
For assay [13] the target is unchanged. Description: Binding affinity to human muscarinic M2 receptor expressed in […] cells at 22 +/- 1 degree C preincubated for 120 mins followed by atropine addition by flow cytometric saturation binding study. In kind it is cell-based.

pIC50, pKd, pKi: −log10 of the molar value. The source made the active and inactive calls. No cut-off for these calls is given here.

Regarding `CC1(C)C(/C=C/C=C/C=C2/N(CCCCCC(=O)NCc3cc(C(=O)NCCNC(=O)CCc4cn(CCCCC5CCN(CC(=O)N6c7ccccc7NC(=O)c7ccccc76)CC5)cn4)cc(C(=O)NCCNC(=O)CCc4cn(CCCCC5CCN(CC(=O)N6c7ccccc7NC(=O)c7ccccc76)CC5)cn4)c3)c3ccc(S(=O)(=O)O)cc3C2(C)C)=[N+](CCCCS(=O)(=O)[O-])c2ccccc21.O=C(O)C(F)(F)F.O=C(O)C(F)(F)F.O=C(O)C(F)(F)F`, in assay [1], the outcome was Active. Also, the pKi – broadly, −log10 of the Ki, conventionally taken in molar units – was 9.20 in [2] and 8.54 in assay [6]. Moreover, the pIC50 – broadly, the IC50 on a negative log10 scale, so that one unit is a factor of ten – was 7.43 in assay [3] and 7.62 in assay [9]. The pKd (commonly the Kd on a negative log10 scale, so that one unit is a factor of ten) in [4] is 8.00; in assay [5] it was 8.49; in assay [8] it was 8.85. The Kd in [5] was 3.09 nM. Further, in assay [7], the outcome was inactive.
With `CC1(C)C(/C=C/C=C/C=C2/N(CCCCCC(=O)NCCN3CCN(CCCCC4CCN(CC(=O)N5c6ccccc6NC(=O)c6ccccc65)CC4)CC3)c3ccc(S(=O)(=O)O)cc3C2(C)C)=[N+](CCCCS(=O)(=O)[O-])c2ccccc21.O=C(O)C(F)(F)F.O=C(O)C(F)(F)F`, the K in assay [10] came to 0.0045 min⁻¹. Moreover, the result in [1] was Active. Besides, the pKd in assay [11] is 8.19; in [5] it was 9.10; in [12], 9.32. Also, the pKi is 9.28 in assay [2] and 8.67 in assay [6]. The pIC50 in assay [3] was 6.99; in assay [9], 6.65. Further, in assay [5], the Kd is 0.891 nM. For the same molecule, the outcome in assay [7] was inactive.
Take `CC1(C)C(/C=C/C=C/C=C2/N(CCCCCC(=O)NCCNC(=O)CCc3cn(CCCCC4CCN(CC(=O)N5c6ccccc6NC(=O)c6ccccc65)CC4)cn3)c3ccc(S(=O)(=O)O)cc3C2(C)C)=[N+](CCCCS(=O)(=O)[O-])c2ccccc21.O=C(O)C(F)(F)F`: the outcome in assay [1] was Active. The figures for the pKd in assay [13], in [4] and in assay [5] were 8.72, 7.58 and 8.39, respectively. Moreover, the pKi in assay [2] is 9.10; in [6] it was 8.35. The pIC50 was 6.86 in assay [3] and 6.45 in [9]. For the same molecule, the Kd in assay [5] is 4.47 nM. Besides, the outcome in assay [7] was inactive.
